Measurements as given in ChEMBL document CHEMBL3243993, “Cardenolide analogues. 4. (20R)- and (20S)-Cardanolides: on the roles of the 20(22)-ene and 14beta-hydroxyl in genin activity” (J Med Chem, 1979).
pIC50: −log10 of the molar value.

What was measured:
[1] = Inhibition of rat brain (Na+,K+)ATPase in presence of appropriate Mg2+ and Na+; details: read-out: I50
[2] = Inhibition of rat brain (Na+,K+)ATPase incubated for 10 mins followed by Kcl added in presence of appropriate Mg2+ and Na+; details: read-out: I50
Procedure, shortened: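 Steroids added in ethanol to the (Na+,K+)ATPase tubes, at most 20 μL ethanol per tube. After 10 min, KCl was added to start (Na+,K+)ATPase activity. Where a steroid was insoluble in the medium, no precise value could be obtained.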

[3] = Solubility of the compound in steroid medium; type: physicochemical
Procedure, shortened: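 Observed in the (Na⁺,K⁺)ATPase assay medium. Steroids were added in ethanol to the enzyme tubes, at no more than 20 μL ethanol per tube. After 10 min, KCl was added to start (Na⁺,K⁺)ATPase activity.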

solubility [3]	Compound	pIC50 [1]	pIC50 [2]
	C[C@]12CC[C@H](O)C[C@H]1CC[C@@H]1[C@@H]2CC[C@]2(C)[C@@H]([C@@H]3COC(=O)C3)CC[C@]12O	4.85	4.96
	C[C@]12CC[C@H](O)C[C@H]1CC[C@@H]1[C@@H]2CC[C@]2(C)[C@@H](C3=CC(=O)OC3)CC[C@]12O [DIGITOXIGENIN]	6.46	6.46
	C=C1C(=O)OC[C@@H]1[C@H]1CC=C2[C@@H]3CC[C@@H]4C[C@@H](O)CC[C@]4(C)[C@H]3CC[C@@]21C	4.52	4.70
	C=C1C(=O)OC[C@@H]1[C@H]1CC[C@]2(O)[C@@H]3CC[C@@H]4C[C@@H](O)CC[C@]4(C)[C@H]3CC[C@]12C	4.15	4.15
Insoluble	C=C1C(=O)OC[C@H]1[C@H]1CC=C2[C@@H]3CC[C@@H]4C[C@@H](O)CC[C@]4(C)[C@H]3CC[C@@]21C	4.00	4.00
	C[C@]12CC[C@H](O)C[C@H]1CC[C@@H]1[C@@H]2CC[C@]2(C)[C@@H]([C@H]3COC(=O)C3)CC[C@]12O	4.85	4.92
	C=C1C(=O)OC[C@H]1[C@H]1CC[C@]2(O)[C@@H]3CC[C@@H]4C[C@@H](O)CC[C@]4(C)[C@H]3CC[C@]12C	4.15	4.22
